Measured values as given in ChEMBL document CHEMBL5120973, “Discovery of Desmuramylpeptide NOD2 Agonists with Single-Digit Nanomolar Potency” (ACS Med Chem Lett, 2022).
Activity calls are given as the source filed them. No cut-off for these calls is given here.

Legend:
[1] = target: T1, Nucleotide-binding oligomerization domain-containing protein 2 (Mus musculus) (UniProt Q8K3Z0); test: Agonist activity at mouse NOD2 expressed in RAW -Blue NOD2 reporter cells by colorimetry based SEAP assay; settings: filed as agonist
T1 sequence (whole entry): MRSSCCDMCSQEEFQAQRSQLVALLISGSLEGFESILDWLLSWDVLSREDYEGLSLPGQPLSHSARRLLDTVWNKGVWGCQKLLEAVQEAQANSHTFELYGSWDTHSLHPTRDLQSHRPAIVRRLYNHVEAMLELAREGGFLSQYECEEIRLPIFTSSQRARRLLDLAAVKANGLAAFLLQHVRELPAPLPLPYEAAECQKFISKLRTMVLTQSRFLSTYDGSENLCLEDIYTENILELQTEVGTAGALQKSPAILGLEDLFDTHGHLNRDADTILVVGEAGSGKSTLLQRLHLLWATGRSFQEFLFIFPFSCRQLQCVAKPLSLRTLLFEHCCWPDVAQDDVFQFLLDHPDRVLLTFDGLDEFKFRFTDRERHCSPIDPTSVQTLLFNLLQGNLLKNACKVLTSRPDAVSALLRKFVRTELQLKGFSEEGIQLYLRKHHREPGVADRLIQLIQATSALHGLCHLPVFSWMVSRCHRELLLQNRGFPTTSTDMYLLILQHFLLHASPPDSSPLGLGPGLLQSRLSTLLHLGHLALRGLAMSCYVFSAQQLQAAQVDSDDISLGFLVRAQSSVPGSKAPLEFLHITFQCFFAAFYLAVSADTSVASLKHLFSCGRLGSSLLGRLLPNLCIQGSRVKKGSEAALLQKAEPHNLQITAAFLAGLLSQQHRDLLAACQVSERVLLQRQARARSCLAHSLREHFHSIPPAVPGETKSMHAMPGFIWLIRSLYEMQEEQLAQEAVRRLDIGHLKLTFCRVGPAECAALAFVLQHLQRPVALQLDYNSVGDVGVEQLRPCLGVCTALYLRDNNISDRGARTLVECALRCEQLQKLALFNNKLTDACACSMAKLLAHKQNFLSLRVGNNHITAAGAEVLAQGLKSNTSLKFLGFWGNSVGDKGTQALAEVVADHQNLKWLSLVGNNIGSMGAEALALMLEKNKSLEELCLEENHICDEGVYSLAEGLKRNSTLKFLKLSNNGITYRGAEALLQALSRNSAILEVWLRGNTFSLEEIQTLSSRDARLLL

[2] = target: Nucleotide-binding oligomerization domain-containing protein 2 (Homo sapiens) (UniProt Q9HC29); test: Synergistic agonist activity at NOD2 in human PBMC assessed as induction of TNFalpha production at 1 uM incubated for 18 hrs in presence of IFN-gamma; format: cell-based; settings: filed as agonist
Nucleotide-binding oligomerization domain-containing protein 2 (Homo sapiens), sequence (Q9HC29 whole entry, the tested form may be a part): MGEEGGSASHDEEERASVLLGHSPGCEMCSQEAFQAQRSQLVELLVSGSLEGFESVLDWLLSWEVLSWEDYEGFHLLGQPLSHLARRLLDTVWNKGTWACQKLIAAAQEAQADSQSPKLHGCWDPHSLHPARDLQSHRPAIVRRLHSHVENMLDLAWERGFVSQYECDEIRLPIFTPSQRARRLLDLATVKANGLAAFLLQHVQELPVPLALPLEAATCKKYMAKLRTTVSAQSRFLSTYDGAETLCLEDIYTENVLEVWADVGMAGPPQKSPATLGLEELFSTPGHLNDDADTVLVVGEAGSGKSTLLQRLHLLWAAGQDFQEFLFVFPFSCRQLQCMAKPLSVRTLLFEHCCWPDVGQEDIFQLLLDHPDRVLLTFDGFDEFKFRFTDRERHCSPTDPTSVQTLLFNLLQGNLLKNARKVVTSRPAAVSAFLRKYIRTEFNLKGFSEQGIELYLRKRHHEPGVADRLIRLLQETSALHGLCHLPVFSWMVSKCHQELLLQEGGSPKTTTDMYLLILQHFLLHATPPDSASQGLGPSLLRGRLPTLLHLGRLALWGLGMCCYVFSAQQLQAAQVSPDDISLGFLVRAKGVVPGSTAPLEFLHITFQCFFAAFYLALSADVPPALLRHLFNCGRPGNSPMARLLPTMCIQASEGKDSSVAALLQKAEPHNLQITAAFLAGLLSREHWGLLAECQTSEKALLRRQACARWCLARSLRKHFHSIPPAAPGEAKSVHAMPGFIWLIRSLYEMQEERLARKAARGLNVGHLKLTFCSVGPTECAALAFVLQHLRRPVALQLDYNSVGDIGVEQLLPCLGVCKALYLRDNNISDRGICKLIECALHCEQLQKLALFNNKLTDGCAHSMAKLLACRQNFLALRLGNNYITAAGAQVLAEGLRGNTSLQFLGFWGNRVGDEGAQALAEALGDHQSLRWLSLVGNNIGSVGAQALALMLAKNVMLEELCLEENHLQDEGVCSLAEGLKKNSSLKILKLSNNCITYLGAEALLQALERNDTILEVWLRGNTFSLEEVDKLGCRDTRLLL
Outline: (§1)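 PBMCs (500,000/well) treated with agonist at 1 μM together with LPS (10 ng/mL) or IFN-γ (200 U/mL); vehicle 0.1% DMSO. Supernatants taken after 18 h at 37 °C, 5% CO2, stored at -80 °C, then assayed for cytokines by cytometric bead array on a flow cytometer.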

[3] = target: Nucleotide-binding oligomerization domain-containing protein 2 (Homo sapiens) (UniProt Q9HC29); test: Synergistic agonist activity at NOD2 in human PBMC assessed as induction of TNF-alpha production at 1 uM incubated for 18 hrs in presence of LPS; format: cell-based; settings: filed as agonist
Outline: as §1

[4] = target: Nucleotide-binding oligomerization domain-containing protein 2 (Homo sapiens) (UniProt Q9HC29); test: Agonist activity at NOD2 in human PBMC assessed as induction of IL-8 production at 1 uM incubated for 18 hrs; format: cell-based; settings: filed as agonist
Outline: (§2)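 500,000 cells/well in 500 μL medium, treated 18 h at 37 °C, 5% CO2 against a 0.1% DMSO vehicle. Cell-free supernatants stored at -80 °C. Cytokines measured by cytometric bead array (human inflammatory cytokines) on a flow cytometer.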

[5] = target: Nucleotide-binding oligomerization domain-containing protein 2 (Homo sapiens) (UniProt Q9HC29); test: Agonist activity at NOD2 in human PBMC assessed as induction of IL-1beta production at 1 uM incubated for 18 hrs; format: cell-based; settings: filed as agonist
Outline: as §2

[6] = target: Nucleotide-binding oligomerization domain-containing protein 2 (Homo sapiens) (UniProt Q9HC29); test: Synergistic agonist activity at NOD2 in human PBMC assessed as induction of IL-1beta production at 1 uM incubated for 18 hrs in presence of LPS; format: cell-based; settings: filed as agonist
Outline: as §1

[7] = target: Nucleotide-binding oligomerization domain-containing protein 2 (Homo sapiens) (UniProt Q9HC29); test: Agonist activity at NOD2 in human PBMC assessed as induction of IL-6 production at 1 uM incubated for 18 hrs; format: cell-based; settings: filed as agonist
Outline: as §2

[8] = target: Nucleotide-binding oligomerization domain-containing protein 2 (Homo sapiens) (UniProt Q9HC29); test: Synergistic agonist activity at NOD2 in human PBMC assessed as induction of IL-6 production at 1 uM incubated for 18 hrs in presence of LPS; format: cell-based; settings: filed as agonist
Outline: as §1

PBMC [9] = test: Synergistic potentiation of IFN-gamma-induced cytotoxicity of human PBMCs against human K562 cells assessed as increase in dead cells level at 1 uM incubated for 18 hrs before addition of K562 cells by CFSE/Sytox Blue staining based flow cytometry relative to control
[10] = target: Nucleotide-binding oligomerization domain-containing protein 2 (Homo sapiens) (UniProt Q9HC29); test: Synergistic agonist activity at NOD2 in human PBMC assessed as induction of IL-1beta production at 1 uM incubated for 18 hrs in presence of IFN-gamma; format: cell-based; settings: filed as agonist
Outline: as §1

[11] = target: Nucleotide-binding oligomerization domain-containing protein 2 (Homo sapiens) (UniProt Q9HC29); test: Agonist activity at NOD2 in human PBMC assessed as induction of TNFalpha production at 1 uM incubated for 18 hrs; format: cell-based; settings: filed as agonist
Outline: as §2

[12] = target: Nucleotide-binding oligomerization domain-containing protein 2 (Homo sapiens) (UniProt Q9HC29); test: Synergistic agonist activity at NOD2 in human PBMC assessed as induction of IL-6 production at 1 uM incubated for 18 hrs in presence of IFN-gamma; format: cell-based; settings: filed as agonist
Outline: as §1

PBMC [13] = test: Synergistic potentiation of LPS-induced cytotoxicity of human PBMCs against human K562 cells assessed as increase in dead cells level at 1 uM incubated for 18 hrs before addition of K562 cells by CFSE/Sytox Blue staining based flow cytometry relative to control

Activity [1] | Activity [2] | Activity [3] | Activity [4] | Activity [5] | Activity [6] | Activity [7] | Activity [8] | Activity [10] | Activity [11] | Activity [12] | Structure (SMILES) | Activity (PBMC [9]) | Activity (PBMC [13])
Active | Active | Active | Active | Active | Active | Active | Active | Active | Active | Active | CCOC(=O)CC[C@@H](NC(=O)[C@@H](NC(=O)CNC(=O)/C=C/c1ccc(OC(=O)CC23CC4CC(CC(C4)C2)C3)c(OC)c1)C(C)C)C(=O)OCC | Active | Active
– | – | – | Active | Active | – | Active | – | – | Active | – | CC(=O)N[C@@H]1[C@@H](O[C@H](C)C(=O)N[C@@H](C)C(=O)N[C@H](CCC(=O)O)C(N)=O)[C@@H](O)[C@@H](CO)O[C@H]1O | – | –
– | – | – | – | – | – | – | – | – | – | – | COc1cc(/C=C/C(=O)NCC(=O)N[C@H](C(=O)N[C@H](CCC(=O)OC2CCCC2)C(=O)OC2CCCC2)C(C)C)ccc1O | Active | Active
